Assay outcomes: PubChem, Broad Institute
DENV2 CPE – inhibitors of DENV2 cytopathic effect | CPE inhibition, % at 9.99 µM | DENV2-infected cells, cytopathic effect rescue, plate reader | AID 651640 | 1.7% of 350,000 active; in the data active means CPE inhibition above about 20%, passing the limit was not always enough; inconclusive means no clear call, values can overlap the other calls; tested in BHK-21 cells;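 further: 0% = median of neutral control wells and 100% = median of positive control wells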
E-selectin induc – E-selectin induction on HUVECs | HUVEC E-selectin immunofluorescence imaging; normalized: neutral wells 0, TNF-alpha wells 100 | activation, % at 7.58 µM | 0.37% of 260,000 active;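 active means mean E-selectin-positive cell signal at least 10% of the positive control, reached in at least 60% of replicates, without over 20% cell loss; inconclusive means no rule given, readout overlaps actives, possibly toxicity-flagged; inactive means the rest, including those meeting only one limit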
Target sequence (P16581 whole entry, looked up): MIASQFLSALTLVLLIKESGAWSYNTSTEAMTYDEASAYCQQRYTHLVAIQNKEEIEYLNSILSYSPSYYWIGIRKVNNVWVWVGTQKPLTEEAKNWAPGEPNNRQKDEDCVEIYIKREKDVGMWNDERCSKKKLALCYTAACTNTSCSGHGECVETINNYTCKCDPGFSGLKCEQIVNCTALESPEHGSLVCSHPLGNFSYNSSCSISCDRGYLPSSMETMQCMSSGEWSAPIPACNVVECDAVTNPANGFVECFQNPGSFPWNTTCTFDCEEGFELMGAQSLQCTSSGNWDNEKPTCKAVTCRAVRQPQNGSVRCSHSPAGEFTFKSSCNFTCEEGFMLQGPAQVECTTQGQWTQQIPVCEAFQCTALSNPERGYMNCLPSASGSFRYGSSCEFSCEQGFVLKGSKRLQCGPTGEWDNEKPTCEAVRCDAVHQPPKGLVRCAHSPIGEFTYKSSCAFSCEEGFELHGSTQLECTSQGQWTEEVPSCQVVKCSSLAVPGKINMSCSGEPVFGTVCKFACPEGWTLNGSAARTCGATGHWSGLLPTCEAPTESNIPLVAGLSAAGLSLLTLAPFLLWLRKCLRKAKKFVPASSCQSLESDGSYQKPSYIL
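Material: HUVEC primary endothelial cells; Amount: 3,000 cells per well; Dosing: single concentration; Medium: EGM-2 growth medium on 0.1% gelatin-coated wells; Read-out basis: percent E-selectin-positive cells; Signal: immunofluorescence imaging; Control set: TNF-alpha, DMSO.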
Statin myotox sup – protects C2C12 myotubes from simvastatin toxicity; ATP luminescence, 48 h; scaled: DMSO 0, geranylgeraniol control 100; rescue of ATP level, % at 7.49 µM; 0.78% of 330,000 active; AID 602340;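 active means mean ATP rescue above about 67%, or every replicate alone reaching that limit, limit read from the data, passing the limit was not always enough; inconclusive means no clear call, values can overlap the other calls; inactive means mean under the limit and some replicate under it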;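 further: myotubes were challenged with 10 µM simvastatin during compound exposure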
* = called active by the depositor; ? = inconclusive; . = no result given; ! = not active in a repeat. Most compounds without a hit are left out; they make up all but 2.2% or so of the library.

SMILES | DENV2 CPE | E-selectin induc | Statin myotox sup
COc1ccc(NC(=O)Nc2ccc3c(c2)C(=O)N([C@H](C)CO)C[C@H](C)[C@H](CN(C)C(=O)Nc2cccc4ccccc24)OCCCC[C@@H](C)O3)cc1 | -2 | 0 | -9
C[C@@H]1CN([C@H](C)CO)C(=O)c2cccc(NC(=O)Nc3ccc(F)cc3)c2O[C@H]1CN(C)Cc1ccccc1 | 20 | 0 | 72*
CCN(CC)CCCn1c2c(c(SCC(=O)Nc3cc(C)cc(C)c3)nc1=O)CCC2 | 22* | . | 7
Cc1ccccc1S(=O)(=O)N1CC[C@H]2[C@@H](CO)N(C)c3ccc(Br)cc3[C@H]21 | 143* | 1 | 8
COc1ccc(S(=O)(=O)Nc2ccc3c(c2)C(=O)N([C@@H](C)CO)C[C@H](C)[C@H](CN(C)Cc2ccc(C(=O)Nc4ccccc4N)cc2)O3)cc1 | 23* | 2 | .
O=C(C[C@@H]1CC[C@H]2[C@@H](COC[C@@H](O)CN2C(=O)Nc2ccc(Cl)c(Cl)c2)O1)NCc1ccc(Cl)cc1 | -16 | 0 | -19
CO[C@H]1CN(C)C(=O)c2ccc(NC(C)=O)cc2OC[C@@H](C)N(CCC(F)(F)F)C[C@H]1C | 3 | 0 | 2
O=C1c2ccccc2NC(c2ccc(-c3ccccc3F)o2)N1O (configuration not stated) | 25* | 0 | 11
COCCn1c(N2CCN(c3ccc(OC)cc3)CC2)nc2c1c(=O)[nH]c(=O)n2C | . | . | -10
CO[C@H]1CN(C)C(=O)c2cc(NC(=O)Nc3c(C)noc3C)ccc2OC[C@H](C)N(C)C[C@H]1C | 17 | 0 | -1
Cc1cc(C(=O)CN2C(=O)C(=O)N(Cc3ccco3)C2=O)c(C)n1CCc1ccc(F)cc1 | -9 | 90* | -70
COc1ccc2c(c1)[C@@H](NC(=O)C(F)(F)F)[C@@H]1CCCC[C@]21c1ccccc1 | -10 | 0 | .
C[C@H](CO)N1C[C@H](C)[C@H](CN(C)C(=O)c2ccccn2)Oc2ncc(C3=CCCCC3)cc2C1=O | 62* | -1 | -16
O=C(c1ccc([N+](=O)[O-])o1)N1CCN(c2nc3c(Cl)cccc3s2)CC1 | -1 | 0 | ?
C[C@H]1CCCCO[C@@H](CN(C)C(=O)Nc2ccc(C(F)(F)F)cc2)[C@@H](C)CN([C@@H](C)CO)C(=O)c2cc(NC(=O)Nc3ccc(C(F)(F)F)cc3)ccc2O1 | 18 | 0 | .
O=C1[C@H](Cc2ccccc2)NCC=CC[C@H](c2ccc(Cl)cc2)N1Cc1ccccc1 | 25* | 0 | -11
CCNC(=O)[C@@H]1[C@@H](CO)[C@@H]2Cn3c(ccc(-c4ccccc4)c3=O)[C@@H]2N1C(=O)C1CC1 | -3 | 0 | 3
COC(=O)C(NC(=O)c1ccco1)(Nc1cc(C)ccn1)C(F)(F)F (configuration not stated) | . | . | 2
C[C@@H]1CN([C@@H](C)CO)C(=O)c2cccc(NS(=O)(=O)c3ccc(Cl)cc3)c2O[C@@H]1CN(C)Cc1ccc(C(F)(F)F)cc1 | 6 | 0 | 0
CCOC(=O)[C@H]1[C@H]2COc3ccc(Cl)cc3[C@@H]2N2C(=O)c3ccc(Cl)cc3NC(=O)[C@@]12C | 52* | 0 | -12
C[C@@H]1CCCCO[C@@H](CN(C)C(=O)Nc2ccc(F)cc2)[C@@H](C)CN([C@H](C)CO)C(=O)c2cc(NS(=O)(=O)c3cccs3)ccc2O1 | -3 | 1 | 7
N#Cc1cccc(-c2ccc([C@H]3[C@H]4CN(C(=O)Nc5ccc(F)cc5)CCCCN4[C@H]3CO)cc2)c1 | -9 | 0 | .
CNC[C@@H]1Oc2ccc(NC(=O)Nc3cccc4ccccc34)cc2CC(=O)N([C@@H](C)CO)C[C@H]1C | 5 | 3 | -8
CC(C)NC(=O)N[C@@H]1CC[C@@H](CCn2cc(-c3ccccc3)nn2)O[C@H]1CO | -4 | 0 | 1
O=C(C1CCC1)N1CC2(C1)[C@@H](c1ccccc1)[C@@H](CO)N2CCC(F)(F)F | 0 | 0 | .
SMILES | DENV2 CPE | E-selectin induc | Statin myotox sup
COc1ccc2c3c(n(C)c2c1)[C@H](CO)N(S(C)(=O)=O)CC31CCN(C(=O)C2CC2)CC1 | 31* | 0 | .
C[C@@H]1CN([C@@H](C)CO)C(=O)Cc2cc(NC(=O)Nc3ccccc3)ccc2O[C@H]1CN(C)Cc1ccccc1 | 4 | . | -17
C[C@H]1CN([C@@H](C)CO)C(=O)c2cc(NS(=O)(=O)c3cn(C)cn3)ccc2O[C@@H]1CN(C)Cc1ccc(C(=O)O)cc1 | -5 | . | -17
CCCN1Cc2cccc(C(=O)Nc3ccc4c(c3)OCO4)c2C1=O | . | . | 60
CCCSC1=N/C(=C\c2ccc([N+](=O)[O-])o2)C(=O)S1 | . | . | 10
C[C@H](CO)N1C[C@H](C)[C@H](CN(C)S(=O)(=O)c2ccc(F)cc2)Oc2ccc(NC(=O)c3ccncc3)cc2C1=O | 2 | 0 | -20
C[C@@H]1CN([C@@H](C)CO)C(=O)c2cc(C#CCN(C)C)cnc2O[C@@H]1CN(C)C(=O)c1cnccn1 | . | 0 | 0
C[C@@H]1CN([C@@H](C)CO)C(=O)c2cc(C#CC3CCCCC3)cnc2O[C@@H]1CN(C)S(C)(=O)=O | -1 | 0 | 38
CO[C@@H]1CN(C)C(=O)c2ccc(NS(=O)(=O)c3ccccc3)cc2OC[C@H](C)N(Cc2cccnc2)C[C@@H]1C | -8 | 0 | -3
CCCNC(=O)N(C)C[C@H]1Oc2cc(-c3cccnc3)ccc2S(=O)(=O)N([C@@H](C)CO)C[C@H]1C | -5 | 0 | 7
CC(C)CC#Cc1cnc2c(c1)C(=O)N([C@@H](C)CO)C[C@@H](C)[C@@H](CN(C)C(=O)Cc1ccncc1)O2 | 28* | 0 | 6
CCCC(=O)Nc1ccc2c(c1)C(=O)N(C)C[C@H](OC)[C@H](C)CN(CC1CCCC1)[C@@H](C)CO2 | 4 | 0 | 3
C[C@H]1CN([C@@H](C)CO)C(=O)c2c(c3ccccc3n2C)-c2ccccc2CO[C@H]1CN(C)Cc1ccc2c(c1)OCCN2C | 0 | 0 | .
Cc1ccccc1S(=O)(=O)N[C@@H]1CC[C@@H](CCn2cc(-c3ccccc3)nn2)O[C@@H]1CO | 7 | -1 | -4
COC(=O)[C@@]12CCCN1[C@H](c1ccc(-c3cccc(Cl)c3)c(OC)c1)[C@H]1C(=O)N(C)C(=O)[C@H]12 | 8 | 0 | -20
COc1ccc(NC(=O)N(C)C[C@@H]2OCc3cnnn3CCCC(=O)N([C@H](C)CO)C[C@H]2C)cc1 | -5 | 0 | 2
COc1cccc2c1C(=O)c1c(O)c3c(c(O)c1C2=O)C[C@](O)(C(C)=O)C[C@H]3O[C@@H]1C[C@@H](N)[C@@H](O)[C@@H](C)O1 | -24 | 146* | -151
CSc1ccccc1NC(=O)c1cc2c(=O)n3ccccc3nc2s1 | 22* | 0 | -3
CN(C(=O)c1ccc(NC(=O)Cc2ccc(NC(=O)C3CCN(C(=O)CCc4ccccc4)CC3)cc2)cc1)C1CC1 | -23 | 0 | 160*
CS(=O)(=O)N1CCCCN2[C@H](CO)[C@H](c3ccc(C4=CCCC4)cc3)[C@@H]2C1 | 29* | 0 | .
